Calls of active or inactive are those of the source. No cut-off for these calls is given here.
How the values were obtained:
[1] = Antioxidant activity assessed as reduction of DPPH activity at 0.1 mM after 60 mins; assay type: functional; design: scale not given: the % may be the effect or the level left
Outline: (§1)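 DPPH at 0.05 mM final in absolute ethanol was mixed with test compounds in ethanol at 0.1 or 0.5 mM final, with ethanol as the control. After 20 and 60 min at room temperature, absorbance was read at 517 nm. At least triplicate.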

[2] = Antioxidant activity assessed as reduction of DPPH activity at 0.5 mM after 20 mins; assay type: functional; design: scale not given: the % may be the effect or the level left; outline: as §1
[3] = Antioxidant activity assessed as reduction of DPPH activity at 0.5 mM after 60 mins; assay type: functional; design: scale not given: the % may be the effect or the level left; outline: as §1
Glycine max = assay: Inhibition of soybean lipoxygenase assessed as conversion of sodium linoleate to 13-hydroperoxylinoleic acid at 0.1 mM
Outline: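 Soybean lipoxygenase (enzyme solution 1/9 × 10^-4 w/v in saline) was incubated at room temperature with sodium linoleate 0.1 mM and test compounds in ethanol. Conversion to 13-hydroperoxylinoleic acid was followed at 234 nm and compared with a standard inhibitor. At least triplicate.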

[4] = Acute toxicity in rat assessed as survival up to 0.5 mmol/kg after 24 hrs; assay type: organism-based; conditions: in vivo, read-out: Activity
Outline: (§2)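 Rats were split into 5 groups of 6–8 animals each and injected with graded doses of 0.1–0.5 mmol/kg body weight. Animals were then scored for survival and examined macroscopically and at autopsy.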

Rattus norvegicus [5] = assay: In vivo antiinflammatory activity in Fisher 344 rat assessed as inhibition of carrageenan-induced paw edema at 0.01 mmol/kg, ip administered simultaneously with carrageenan measured after 3.5 hrs; assay type: functional; conditions: Fisher 344, ip
Outline: (§3)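 Rats of both sexes (pregnant females excluded), bred in-house and fasted during the experiment; 6–15 per group, run twice. Test agents were suspended in water with a few drops of Tween 80 and given ip at the time of carrageenin injection. Rats were killed 3.5 h later. Injected minus uninjected paw weight gave % edema inhibition versus water-treated controls.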

[6] = Antioxidant activity assessed as reduction of DPPH activity at 0.1 mM after 20 mins; assay type: functional; design: scale not given: the % may be the effect or the level left; outline: as §1
Rattus norvegicus [7] = assay: Acute toxicity in rat assessed as mortality up to 0.5 mmol/kg after 24 hrs by macroscopic analysis; assay type: organism-based; conditions: in vivo; outline: as §2
[8] = Antioxidant activity against hydroxyl radical assessed as inhibition of formaldehyde production at 0.1 mM after 30 mins relative to DMSO; assay type: functional; design: scale not given: the % may be the effect or the level left
Outline: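 Hydroxyl radicals were generated with Fe3+, DMSO 33 mM and ascorbic acid 10 mM in 50 mM phosphate buffer, pH 7.4, with test compound at 0.1 mM final. Mixtures were incubated 30 min at 37 °C, stopped with CCl3COOH (17% w/v), and formaldehyde was read spectrophotometrically at 412. At least triplicate.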

Rattus norvegicus [9] = assay: Acute toxicity in rat assessed as mortality up to 0.5 mmol/kg after 24 hrs by autopsy; assay type: organism-based; conditions: in vivo; outline: as §2
Rattus norvegicus [10] = assay: Antiinflammatory activity in Fisher 344 rat assessed as inhibition of carrageenan-induced paw edema at 0.01 mmol/kg, ip administered simultaneously with carrageenan measured after 3.5 hrs; assay type: functional; conditions: Fisher 344, ip; outline: as §3
Rattus norvegicus [11] = assay: Antiinflammatory activity in Fisher 344 rat assessed as inhibition of carrageenan-induced paw edema at 0.001 mmol/kg, ip administered simultaneously with carrageenan measured after 3.5 hrs; assay type: functional; conditions: Fisher 344, ip

Which Activity [1] does the source give for `CC(Cc1ccc(O)c(O)c1)C(C)Cc1ccc(O)c(O)c1` (stereo not given) here?
Its Activity is 83%.

And the Activity [2]?
The Activity was 97%.

What about the Activity [3] of the same compound?
Its Activity is 98%.

And the inhibition (Glycine max)?
The inhibition was 84%.

What does the source list for `NCCCCCCCCNC(=O)c1c(O)c2ccccc2oc1=O`?
Activity [1]: 8%; survival at 24 h [4]: 80%; inhibition in vivo at 10 µmol/kg (Rattus norvegicus [5]): 48%; Activity [6]: 17%; Activity (Rattus norvegicus [7]): Non-toxic; Activity [8]: inactive; Activity [2]: 9%; Activity (Rattus norvegicus [9]): Non-toxic; Activity [3]: 19%; inhibition (Glycine max): inactive

For `NCCCCCCNC(=O)c1c(O)oc2ccccc2c1=O`, which Activity [1] is on record?
The Activity was 3%.

And the survival at 24 h [4]?
Its survival at 24 h is 80%.

And the inhibition in vivo at 10 µmol/kg (Rattus norvegicus [5])?
Its inhibition in vivo at 10 µmol/kg is 49%.

What about the Activity [6] of the same compound?
Its Activity is 3%.

And the Activity (Rattus norvegicus [7])?
Its Activity is “Non-toxic”.

And the Activity [8]?
The Activity was 100%.

What about the Activity [2] of the same compound?
The Activity was 5%.

And the Activity (Rattus norvegicus [9])?
The Activity was “Non-toxic”.

What about the Activity [3] of the same compound?
Its Activity is 5%.

What about the inhibition (Glycine max) of the same compound?
The inhibition was 52%.

Which Activity [1] does the source give for `Cc1ccc2oc(=O)c(C(=O)NCCCCCCCCN)c(O)c2c1` here?
The Activity was 68%.

What about the survival at 24 h [4] of the same compound?
The survival at 24 h was 80%.

What about the inhibition in vivo at 10 µmol/kg (Rattus norvegicus [5]) of the same compound?
The inhibition in vivo at 10 µmol/kg was 59%.

And the Activity [6]?
Its Activity is 58%.

What about the Activity (Rattus norvegicus [7]) of the same compound?
Its Activity is “Non-toxic”.

And the Activity [8]?
The Activity was 100%.

What about the Activity [2] of the same compound?
The Activity was 72%.

What about the Activity (Rattus norvegicus [9]) of the same compound?
The Activity was “Non-toxic”.

And the Activity [3]?
The Activity was 78%.

And the inhibition (Glycine max)?
Its inhibition is 30%.

Which results are given for `NCCNC(=O)c1c(O)c2ccccc2oc1=O`?
Activity [1]: 25%; survival at 24 h [4]: 80%; inhibition in vivo at 10 µmol/kg (Rattus norvegicus [5]): 59%; Activity [6]: 42%; Activity (Rattus norvegicus [7]): Non-toxic; Activity [8]: 91%; Activity [2]: inactive; Activity (Rattus norvegicus [9]): Non-toxic; Activity [3]: inactive; inhibition (Glycine max): 100%

Which results are given for `CCOC(=O)c1c(O)oc2ccccc2c1=O`?
Activity [1]: 27%; survival at 24 h [4]: 80%; inhibition in vivo at 10 µmol/kg (Rattus norvegicus [5]): 63%; Activity [6]: 15%; Activity (Rattus norvegicus [7]): Non-toxic; Activity [8]: 91%; Activity [2]: 20%; Activity (Rattus norvegicus [9]): Non-toxic; Activity [3]: 13%; inhibition (Glycine max): 93%

Which inhibition in vivo at 10 µmol/kg (Rattus norvegicus [10]) does the source give for `O=C(CCCCC1CCSS1)NCCCCCCNC(=O)c1c(O)c2ccccc2oc1=O` (stereo not given) here?
Its inhibition in vivo at 10 µmol/kg is 72%.

What about the Activity [1] of the same compound?
The Activity was 18%.

What about the survival at 24 h [4] of the same compound?
The survival at 24 h was 80%.

What about the Activity [6] of the same compound?
Its Activity is 15%.

And the Activity (Rattus norvegicus [7])?
Its Activity is “Non-toxic”.

And the Activity [8]?
Its Activity is 96%.

And the Activity [2]?
Its Activity is 23%.

And the Activity (Rattus norvegicus [9])?
Its Activity is “Non-toxic”.

What about the inhibition in vivo at 1 µmol/kg (Rattus norvegicus [11]) of the same compound?
The inhibition in vivo at 1 µmol/kg was 61%.

What about the Activity [3] of the same compound?
Its Activity is 12%.

And the inhibition (Glycine max)?
Its inhibition is 18%.

For `Cc1ccc2oc(=O)c(C(=O)NCCCCCCCCNC(=O)CCCCC3CCSS3)c(O)c2c1` (stereo not given), which inhibition in vivo at 10 µmol/kg (Rattus norvegicus [10]) is on record?
The inhibition in vivo at 10 µmol/kg was 73%.

What about the Activity [1] of the same compound?
The Activity was 65%.

And the survival at 24 h [4]?
Its survival at 24 h is 80%.

What about the Activity [6] of the same compound?
Its Activity is 69%.

What about the Activity (Rattus norvegicus [7]) of the same compound?
The Activity was “Non-toxic”.

And the Activity [8]?
Its Activity is 100%.

What about the Activity [2] of the same compound?
Its Activity is 89%.

What about the Activity (Rattus norvegicus [9]) of the same compound?
The Activity was “Non-toxic”.

And the inhibition in vivo at 1 µmol/kg (Rattus norvegicus [11])?
Its inhibition in vivo at 1 µmol/kg is 60%.

And the Activity [3]?
The Activity was 87%.

What about the inhibition (Glycine max) of the same compound?
The inhibition was 8.3%.

For `O=C(O)CCCCC1CCSS1` (stereo not drawn) [LIPOIC ACID, ALPHA], which Activity [1] is on record?
The Activity was 27%.

What about the inhibition in vivo at 10 µmol/kg (Rattus norvegicus [5]) of the same compound?
The inhibition in vivo at 10 µmol/kg was 29.6%.

And the Activity [6]?
Its Activity is 20%.

And the Activity [8]?
The Activity was 38.6%.

And the Activity [2]?
The Activity was 5%.

And the Activity [3]?
Its Activity is 7%.

And the inhibition (Glycine max)?
Its inhibition is 29.1%.

Which Activity [1] does the source give for `Cc1ccc2oc(=O)c(C(=O)Nc3ccccc3N)c(O)c2c1` here?
Its Activity is 65%.

What about the survival at 24 h [4] of the same compound?
The survival at 24 h was 80%.

What about the inhibition in vivo at 10 µmol/kg (Rattus norvegicus [5]) of the same compound?
The inhibition in vivo at 10 µmol/kg was 60%.

What about the Activity [6] of the same compound?
Its Activity is 74%.

What about the Activity (Rattus norvegicus [7]) of the same compound?
Its Activity is “Non-toxic”.

And the Activity [8]?
The Activity was 100%.

And the Activity [2]?
Its Activity is 70%.

And the Activity (Rattus norvegicus [9])?
Its Activity is “Non-toxic”.

What about the Activity [3] of the same compound?
The Activity was 78%.

What about the inhibition (Glycine max) of the same compound?
Its inhibition is 22%.

What does the source list for `O=C(CCCCC1CCSS1)NCCCCCCCCNC(=O)c1c(O)c2ccccc2oc1=O` (stereo not given)?
Activity [1]: 21%; survival at 24 h [4]: 80%; inhibition in vivo at 10 µmol/kg (Rattus norvegicus [5]): 43%; Activity [6]: 21%; Activity (Rattus norvegicus [7]): Non-toxic; Activity [8]: inactive; Activity [2]: 32%; Activity (Rattus norvegicus [9]): Non-toxic; Activity [3]: 25%; inhibition (Glycine max): 33%

Which Activity [8] does the source give for `Cc1c(C)c2c(c(C)c1O)CCC(C)(C(=O)O)O2` (stereo not given) here?
Its Activity is 88.2%.

What does the source list for `CCOC(=O)c1c(O)c2cc(C)ccc2oc1=O`?
Activity [1]: 8%; survival at 24 h [4]: 80%; inhibition in vivo at 10 µmol/kg (Rattus norvegicus [5]): 41%; Activity [6]: 18%; Activity (Rattus norvegicus [7]): Non-toxic; Activity [8]: 81%; Activity [2]: 20%; Activity (Rattus norvegicus [9]): Non-toxic; Activity [3]: 33%; inhibition (Glycine max): 93%

What does the source list for `Cc1ccc2oc(=O)c(C(=O)NCCN)c(O)c2c1`?
Activity [1]: 59%; survival at 24 h [4]: 80%; inhibition in vivo at 10 µmol/kg (Rattus norvegicus [5]): 59%; Activity [6]: 48%; Activity (Rattus norvegicus [7]): Non-toxic; Activity [8]: 100%; Activity [2]: 70%; Activity (Rattus norvegicus [9]): Non-toxic; Activity [3]: 65%; inhibition (Glycine max): 14%

With `COc1ccc2c(c1)c(CC(=O)O)c(C)n2C(=O)c1ccc(Cl)cc1` [INDOMETHACIN] as the compound, how does the inhibition in vivo at 10 µmol/kg (Rattus norvegicus [5]) read?
Its inhibition in vivo at 10 µmol/kg is 47%.

Which Activity [1] does the source give for `Nc1ccccc1NC(=O)c1c(O)c2ccccc2oc1=O` here?
The Activity was 93%.

And the survival at 24 h [4]?
Its survival at 24 h is 80%.

What about the inhibition in vivo at 10 µmol/kg (Rattus norvegicus [5]) of the same compound?
The inhibition in vivo at 10 µmol/kg was 57%.

And the Activity [6]?
Its Activity is 90%.

What about the Activity (Rattus norvegicus [7]) of the same compound?
The Activity was “Non-toxic”.

And the Activity [8]?
Its Activity is “inactive”.

And the Activity [2]?
The Activity was 85%.

What about the Activity (Rattus norvegicus [9]) of the same compound?
The Activity was “Non-toxic”.

And the Activity [3]?
Its Activity is 83%.

And the inhibition (Glycine max)?
The inhibition was 23%.
